We go through one molecule from ChEMBL document CHEMBL1157487, “Discovery of potent CCR4 antagonists: Synthesis and structure-activity relationship study of 2,4-diaminoquinazolines” (Bioorg Med Chem, 2008).

In series [1] the target is T1, C-C chemokine receptor type 4 (Mus musculus) (UniProt P51680).
T1 sequence (whole entry): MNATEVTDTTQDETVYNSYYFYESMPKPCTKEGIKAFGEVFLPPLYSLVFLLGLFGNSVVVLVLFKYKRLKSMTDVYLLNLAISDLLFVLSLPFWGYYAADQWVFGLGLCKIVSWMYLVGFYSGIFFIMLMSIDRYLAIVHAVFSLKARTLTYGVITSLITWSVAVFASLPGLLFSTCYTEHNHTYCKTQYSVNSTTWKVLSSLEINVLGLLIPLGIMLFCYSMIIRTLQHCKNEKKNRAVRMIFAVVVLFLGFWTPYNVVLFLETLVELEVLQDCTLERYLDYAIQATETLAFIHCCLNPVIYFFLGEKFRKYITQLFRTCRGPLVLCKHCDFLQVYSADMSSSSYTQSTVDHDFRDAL
Kind of series: Antagonist activity at mouse CCR4 receptor expressed in mouse B300-19 cells assessed as CCL22-induced chemotaxis by bioluminescent assay. In kind it is functional, cell-based. The method, boiled down:
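Chemotaxis of B300-19 stable transformants carrying mouse CCR4 cDNA, suspended at 5×10^6 cells/mL in RPMI 1640 plus 0.1% BSA with test compound; 1 nM mouse CCL22 in lower wells, 5-µm pore filters, 3 h at 37 °C, 5% CO2. Migrated cells counted by ATP bioluminescence. Triplicate at four concentrations. IC50 from non-linear curve fit.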

For series [2], the target named is T2, C-C chemokine receptor type 4 (Homo sapiens, UniProt P51679).
T2 sequence (P51679 whole entry): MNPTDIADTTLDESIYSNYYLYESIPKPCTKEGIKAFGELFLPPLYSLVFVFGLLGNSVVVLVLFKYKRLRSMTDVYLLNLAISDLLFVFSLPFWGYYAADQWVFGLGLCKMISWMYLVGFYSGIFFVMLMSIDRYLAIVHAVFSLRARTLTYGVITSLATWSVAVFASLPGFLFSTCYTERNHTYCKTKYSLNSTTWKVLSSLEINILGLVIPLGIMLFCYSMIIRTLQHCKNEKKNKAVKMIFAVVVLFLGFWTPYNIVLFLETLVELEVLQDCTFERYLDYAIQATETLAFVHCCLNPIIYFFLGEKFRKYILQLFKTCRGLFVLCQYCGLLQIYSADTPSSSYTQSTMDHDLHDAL
Description: Antagonist activity at human CCR4 receptor expressed in mouse B300-19 cells by [35S]GTPgammaS binding assay. In kind it is functional, cell-based. The method, boiled down:
(§1)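 Membranes from human CCR4-expressing B300-19 cells (1 µg protein/well) with 150 pM [35S]GTPγS, 2 µM GDP, 3 nM MDC (CCL22), WGA SPA beads, test compound in 20 mM Hepes-NaOH pH 7.05, 100 mM NaCl, 5 mM MgCl2, 0.2% BSA; 1.5 h, 25 °C. Percent inhibition against no-compound and no-CCL22 controls. Duplicate, four concentrations, usually two determinations averaged. IC50 by non-linear fitting.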
In general terms: GTPγS resists hydrolysis and so accumulates on activated G proteins.

Series [3] is described as follows: Cytotoxicity against CCR4 expressing mouse B300-19 cells at 3 uM after 12 hrs by alamar blue assay. The conditions noted are these: b300-19, 12 h. In kind it is cell-based. The essentials: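 CCR4-expressing B300-19 cells (5×10^4/well) in RPMI 1640 with 10% FBS, 2-mercaptoethanol and antibiotics, 37 °C, 5% CO2, exposed to 0.3–10 µM compound for 12 h, then Alamar Blue for 4 h; fluorescence read at excitation 570 and emission 600 nm. Viability relative to untreated wells; minimum cytotoxic dose is the concentration lowering viability below 70%.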
A general note: Alamar Blue is a resazurin reagent that responds to reducing activity.

The target in series [4] is T3, C-C chemokine receptor type 4 (Homo sapiens) (UniProt P51679).
T3 sequence (whole entry): T2 sequence (P51679 whole entry)
Kind of series: Antagonist activity at human CCR4 receptor expressed in mouse B300-19 cells at 1 uM by [35S]GTPgammaS binding assay. In kind it is functional, cell-based. The method, boiled down: as §1

In series [5] the target is T3, C-C chemokine receptor type 4 (Homo sapiens). Description: Displacement of [125I]CCl22 from human CCR4 receptor expressed in mouse B300-19 cells at 1 uM by SPA. In kind it is cell-based. The essentials:
(§2)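 SPA on whole human CCR4-expressing B300-19 cells (2×10^5/well) with 25 pM [125I]CCL22 and WGA SPA beads, test compound, in 50 mM Hepes pH 7.4, 5 mM MgCl2, 1 mM CaCl2, 0.1% BSA; 2 h, 25 °C. Nonspecific binding defined with 10 nM unlabeled CCL22. Duplicate, four concentrations, usually two determinations averaged. IC50 by non-linear curve fitting.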
For orientation: In a radioligand displacement assay an active substance lowers the binding of a labelled ligand.

The target of series [6] is T2, C-C chemokine receptor type 4. Description: Displacement of [125I]CCl22 from human CCR4 receptor expressed in mouse B300-19 cells by SPA. In kind it is cell-based. The method, boiled down: as §2
Series [7] addresses T3, C-C chemokine receptor type 4 (Homo sapiens). Description: Antagonist activity at human CCR4 receptor expressed in mouse B300-19 cells assessed as CCL22-induced chemotaxis by bioluminescent assay. In kind it is functional, cell-based. The method, boiled down:
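Stably transfected B300-19 cells (human CCR4 cDNA, G418 selection) at 5×10^6 cells/mL in RPMI 1640 with 0.1% BSA, pretreated with test compound; placed over 3 nM human CCL22 in 5-µm-pore polycarbonate filter chambers, 3 h, 37 °C, 5% CO2. Migrated cells quantified by ATP bioluminescence. Controls without compound or without CCL22. Triplicate, four concentrations. IC50 by non-linear curve fitting.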

The term IC50 denotes the concentration at which inhibition is half-maximal. Higher therefore signals weaker potency. Usually inhibition stands for the change of the read-out against control, counted positive when it falls. A high value points to strong suppression.

With `COc1cc2nc(N3CCC(N4CCCC4)CC3)nc(NC3CCCCCC3)c2cc1OC`, the Activity in series [1] is 0.13 µM; in series [3], “Toxic”; in series [7], 0.2 µM. The IC50 was found to be 19 nM in series [2] and 70 nM in series [6]. Moreover, the inhibition was 93% in series [4] and 100% in series [5].
